# This is a sample that favours compounds with a hit; in the whole collection about 2.1% have one here.
# STEP block – inhibitors of human striatal-enriched phosphatase STEP; recombinant STEP, OMFP fluorogenic substrate, fluorescence; inhibition, % at 20 µM; 360,000 tested, 0.25% active; AID 588621;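 active = inhibition at 20 µM, scaled per plate between control wells, above about 37%, limit read from the data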;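 note: 0% = DMSO with enzyme and substrate and 100% = substrate only without enzyme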
# Target sequence (P54829 whole entry, looked up): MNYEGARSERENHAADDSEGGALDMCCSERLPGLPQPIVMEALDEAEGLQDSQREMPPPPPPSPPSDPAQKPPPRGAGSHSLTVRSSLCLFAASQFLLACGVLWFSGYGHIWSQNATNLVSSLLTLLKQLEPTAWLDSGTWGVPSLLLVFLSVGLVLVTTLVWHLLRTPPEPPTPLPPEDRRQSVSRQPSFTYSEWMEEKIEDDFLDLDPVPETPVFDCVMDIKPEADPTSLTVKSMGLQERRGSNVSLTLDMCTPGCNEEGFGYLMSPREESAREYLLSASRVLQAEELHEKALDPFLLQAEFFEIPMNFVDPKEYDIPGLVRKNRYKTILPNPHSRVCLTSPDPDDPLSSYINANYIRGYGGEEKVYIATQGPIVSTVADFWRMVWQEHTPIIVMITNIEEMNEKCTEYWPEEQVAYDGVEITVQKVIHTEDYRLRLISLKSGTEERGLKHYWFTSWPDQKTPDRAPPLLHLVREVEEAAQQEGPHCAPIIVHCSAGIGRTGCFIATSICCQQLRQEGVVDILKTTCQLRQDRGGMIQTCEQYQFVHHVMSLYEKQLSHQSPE
#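 Test system: STEP tyrosine phosphatase / Reagent: OMFP at 25 µM / Doses: 20 µM, 1% DMSO / Read-out: percent inhibition scaled to no-enzyme and uninhibited-enzyme controls, plate-pattern corrected / Detection: FITC-channel fluorescence of OMFP product / Medium: Bis-Tris buffer pH 6.0, 2.5 mM DTT, 0.005% Tween 20 / Schedule: 20 min at room temperature, dark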
# GRK2 inh – inhibitors of human GRK2 displacing RNA aptamer | 330,000 tested, 0.59% active | inhibition of aptamer binding, % at 10 µM | P25098 | bead flow cytometry, FAM-aptamer displacement from GRK2;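 active = inhibition of aptamer binding above 40%, roughly 3 SD of noise, on plates passing a quality check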;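 note: median bead fluorescence of bound FAM aptamer so fluorescent compounds give negative values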
# SUMO1-SIM PPI – SUMO1-SIM interaction modulation. P63165. SUMO1 binding to a labelled peptide, TR-FRET, 1 h. inhibition, % at 20 µM. 360,000 tested, 0.33% active; in the data active = inhibition above about 37%
# DNMT1 inh – inhibitors of human DNMT1; DNMT1 molecular beacon, Hinp1I cleavage, fluorescence; inhibition (reported as % activation of signal), % at 10 µM; P26358; 360,000 tested, 0.83% active; in the data active = inhibition above about 50%
# Scp1 inh – inhibitors of human Scp-1 phosphatase | Q9GZU7 | Recombinant Scp1, phosphopeptide, malachite green phosphate absorbance | inhibition, % at 20 µM | 340,000 tested, 0.88% active;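 active = inhibition above about 50% at 20 µM, limit read from the data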;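 note: plate controls were DMSO wells with enzyme for no effect and wells lacking enzyme for full effect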
# Target sequence (Q9GZU7 76-261 limits assumed): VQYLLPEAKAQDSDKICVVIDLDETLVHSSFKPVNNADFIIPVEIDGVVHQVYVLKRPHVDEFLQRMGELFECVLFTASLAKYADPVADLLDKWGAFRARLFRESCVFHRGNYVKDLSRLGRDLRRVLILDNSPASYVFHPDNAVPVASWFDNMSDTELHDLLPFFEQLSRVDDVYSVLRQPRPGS
#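 Test system – truncated SCP-1 phosphatase (76-261aa) · Reagent – Phosphorylated 17-residue peptide substrate · Incubation – 45 min room-temperature reaction, 5 min colour, 30 min stabiliser · Detection – colorimetric phosphate reagent with accelerator and stabiliser, absorbance at 630 nm · Measure – % inhibition at 20 µM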
# LMPTP inh – LMPTP (human) inhibition; recombinant LMPTP-A, OMFP fluorogenic substrate, fluorescence intensity; inhibition, % at 20 µM; 360,000 tested, 0.22% active; AID 651560;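 active = compounds that cut the enzyme signal by at least half of the control window in the single-dose screen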;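 note: plate controls were DMSO wells with enzyme plus substrate for no effect and substrate without enzyme for full effect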
#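 Material: LMPTP-A; amount: 0.625 nM enzyme; doses: single 20 µM dose; times: reaction 50 min, room temperature, dark; technique: fluorescence intensity of OMFP turnover product; benchmarks: no-enzyme and uninhibited controls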
# Scp-1 conf – Scp-1 (human) inhibition, single-dose confirmed. AID 540281. recombinant SCP-1 catalytic domain, phosphate release, malachite green absorbance. shares compounds with Scp1 inh. inhibition, % at 20 µM. 2,500 tested, 61% active;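 note: plate controls were DMSO with enzyme for no effect and buffer wells lacking enzyme for full effect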
# MG interference – colorimetric interference in Scp-1 counter-screen. shares compounds with Scp1 inh. Colorimetric interference counterscreen, malachite green absorbance 630 nm. apparent inhibition (interference), % at 20 µM. 2,500 tested, under 10 active. AID 540313;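 note: compounds added after enzyme reaction finished so only phosphate colour detection is probed; plate controls were DMSO wells with completed Scp-1 reaction for no effect and substrate wells lacking enzyme for full effect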
# Scp-1 Tm shift – validation of human Scp-1 inhibitors by thermal shift binding. shares compounds with Scp1 inh. Recombinant SCP1, Sypro Orange thermal shift Tm. thermal shift relative to vanadate control, % at 40 µM. 1,500 tested, 25% active. AID 540329;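 active = substances whose mean melting-temperature shift, as a percentage of the reference inhibitor's shift, reaches about 5.3%, limit read from the data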;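 note: 0% = Tm of DMSO wells and 100% = Tm with sodium orthovanadate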
# * marks the source's active call; other numbers are inactive results; . = not tested or not shown.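 Rule for the calls, unless noted: active = inhibition of at least 30% at 20 µM; inactive = the rest.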
SMILES,STEP block,GRK2 inh,SUMO1-SIM PPI,DNMT1 inh,Scp1 inh,LMPTP inh,Scp-1 conf,MG interference,others
CCCN1C(=O)c2cccc3c(N4CCCCC4)ccc(c23)C1=O,-10.4,3.0,-15.8,7.7,-3.9,2.3,.,.,
O=C(Cc1ccccc1)N/N=C/c1ccc(OCC(=O)Nc2ccccc2)cc1,-1.8,0.0,5.7,-3.8,82.4*,1.0,44.4*,-12.6,Scp-1 Tm shift=-15.8
CC(C)N(C(=O)CSc1nnc(-c2ccc3c(c2)OCO3)n1C)C(C)C,-1.1,0.0,-3.2,0.2,55.0*,0.5,-23.7,-18.9,
CC(=O)c1c(C)oc2ccc(NS(=O)(=O)c3ccc(C)cc3)cc12,-0.2,7.0,-0.6,3.1,-3.8,2.6,.,.,
COc1ccc(C(=O)NCC(=O)OCC(=O)c2ccccc2Br)cc1OC,0.4,.,3.5,-1.1,.,-1.2,.,.,
O=C(CN1C(=O)N/C(=C\c2ccccc2OCc2ccc(C(=O)O)cc2)C1=O)Nc1ccccc1F,8.4,0.0,-24.0,5.9,50.1*,28.6,78.2*,-8.7,Scp-1 Tm shift=-3.4
CN(C)CCCn1c(SCC(=O)Nc2nc(-c3cccc(Br)c3)cs2)nc2ccccc2c1=O,10.4,0.0,-112.8,23.6,-5.8,-2.3,.,.,
Cc1ccc(S(=O)(=O)NC(C)CCc2ccccc2)cc1C(N)=O (stereo not given),0.0,3.0,0.2,1.2,-2.0,-0.6,-4.4,-10.9,
C[C@@H]1CN([C@H](C)CO)C(=O)CCCn2nncc2CO[C@H]1CN(C)Cc1ccc2c(c1)OCO2,-2.4,.,1.5,4.1,.,-1.7,.,.,
COc1ccc(-c2ccc(C(=O)NC3CCCCC3)c3occc23)c(C)c1,2.1,.,-3.3,9.7,.,9.0,.,.,
CC1(C(=O)Nc2ccc3c(c2)OCCO3)CCN1C(=O)c1ccco1 (stereo not given),-3.1,.,-4.1,6.8,.,0.1,.,.,
Cc1ccccc1C(=O)N1CCN(c2ncccn2)CC1,-1.4,0.0,-0.8,2.9,-1.8,-2.5,.,.,
Cc1ccc(C)c(C(=O)C(C)Sc2nc3nn(-c4ccccc4)c(=O)c-3c3n2CCCCC3)c1 (stereo not given),1.2,3.0,-6.8,-2.2,-10.7,7.1,.,.,
Cc1nnc(NC(=O)CSc2cn(CCNC(=O)c3ccccc3)c3ccccc23)s1,0.5,1.0,-2.7,-8.8,-17.3,0.1,.,.,
CCOc1ccc2c(c1)C(c1ccc(C)cc1)=NNC(c1ccc(OC)cc1)=N2,-0.3,2.0,-4.1,-5.6,8.6,1.1,.,.,
COc1ccc(-c2coc3c(C(=O)NCC(C)C)cccc23)c(C)c1,-0.2,.,6.4,8.9,.,2.6,.,.,
CCOC(=O)C1=C(C)N=C2SCCC(=O)N2[C@@H]1c1cccs1,0.9,1.0,-4.6,-6.3,0.3,-0.5,.,.,
CC(C)C[C@@H]1COc2cc(N3CCSCC3)ccc2S(=O)(=O)N1,.,.,-2.1,.,.,0.1,.,.,
CC(=O)/C(C[N+]1(C)CCCCC1)=N\O,-2.4,0.0,6.1,-1.9,105.1*,-0.7,84.4*,-20.8,Scp-1 Tm shift=-6.3
CCCCOCCCNC(=O)C[C@@H]1C[C@@]2(C(=O)OC)CC(C)(C)CC=C2N(Cc2ccc3c(c2)OCO3)C1=O,.,.,2.2,.,.,0.9,.,.,
COC(=O)CNC(=O)c1c(-c2c(Cl)cccc2Cl)noc1C,-5.8,0.0,1.6,0.1,54.7*,-0.2,-10.2,-12.3,
CCOC(=O)CN1C(=O)C2(OCCCO2)c2ccccc21,-2.6,1.0,6.2,-3.2,-8.4,-2.9,.,.,
CC[N+](C)(CC)CC(=O)OCC1C(C)C=C(C)CC1C (stereo not given),-0.5,1.0,-6.4,-1.4,55.5*,0.4,-2.7,-13.1,
O=C(O)C1C2C=CC(C2)C1C(=O)Nc1ccccc1Br (stereo not given),43.5*,0.0,26.2,22.8,69.1*,2.4,57.7*,-14.5,Scp-1 Tm shift=-25.6
CC(C)C#Cc1ccc2c(c1)O[C@@H](CN(C)S(=O)(=O)c1cn(C)cn1)[C@@H](C)CN([C@H](C)CO)S2(=O)=O,0.8,.,3.9,-4.0,.,-1.6,.,.,
SMILES,STEP block,GRK2 inh,SUMO1-SIM PPI,DNMT1 inh,Scp1 inh,LMPTP inh,Scp-1 conf,MG interference,others
Cn1c(=O)c2cc(NC(=O)CCc3ccc4c(c3)OCO4)ccc2n1Cc1ccc(F)cc1,1.6,.,7.9,-1.9,.,1.3,.,.,
COc1ccccc1Oc1nc2c(c(=O)n(Cc3ccccc3F)c(=O)n2C)n1C,-2.4,2.0,3.4,-3.2,67.5*,-0.2,0.5,-0.5,
COc1ccc(N=C2NC(=O)S/C2=C\c2ccc(N(C)C)cc2)cc1,0.8,0.0,0.7,-4.7,-9.1,6.8,.,.,
CCOc1ccc(NC(=O)C2CCCN(S(=O)(=O)c3ccc4c(c3)C(C)(C)C(=O)N4C)C2)cc1 (stereo not given),3.0,.,9.9,-4.4,.,-0.5,.,.,
Cc1cccc(/C=C(\C(=O)O)c2ccc(S(=O)(=O)N3CCCC3)s2)c1,8.5,8.0,0.0,62.0*,93.3*,13.8,76.7*,-4.3,Scp-1 Tm shift=1.5
CCCN(C)C1CN(Cc2cn(Cc3cccc(Cl)c3)nn2)S(=O)(=O)C1 (stereo not given),.,.,4.1,.,.,-1.5,.,.,
Cc1ccc(S(=O)(=O)N2[C@H](c3cccc(Cl)c3)CC(=O)[C@@H]3CN(S(=O)(=O)c4ccccc4C)[C@H](c4ccc(Cl)cc4)C[C@@H]32)cc1,-0.3,.,4.2,-1.1,.,-0.9,.,.,
Cc1c(Cl)c(C(F)F)nn1CC(=O)NC1C(=O)N2C(C(=O)O)=C(CSc3nnnn3C)CSC12 (stereo not given),6.6,.,13.2,27.3,67.8*,0.7,56.2*,-18.9,Scp-1 Tm shift=4.7
O=C(COC(=O)/C=C/c1ccco1)NCCN1C(=O)CSC1=O,5.7,.,-7.3,15.0,65.2*,4.0,28.7,-16.4,
COc1cc(NC(=S)N2CCCC(CO)C2)cc(OC)c1 (stereo not given),15.3,0.0,-0.8,5.1,70.1*,0.8,-8.1,-5.2,
Cc1ccccc1C(=O)NC1CCSC1=O (stereo not given),3.6,1.0,-4.7,4.1,63.9*,0.4,14.0,-15.9,
COCOc1ccc(-c2ncc(OCCN3CCCC3=O)nc2NC(=O)c2cc3ccccc3s2)cc1,-0.7,.,-10.6,-3.5,.,0.2,.,.,
CC(C)c1ccc(NC(=O)c2cc([N+](=O)[O-])ccc2N2CCOCC2)cc1,0.7,6.0,-17.7,0.8,55.0*,0.8,-10.8,-12.9,

# Screening data from PubChem.
